What was measured:
Assay type in all cases: in vivo, human
[1] = Phase I single ascending dose study of ALZ-801 loose-filled capsule; conditions: plasma, ALZ-801 capsule 172 and 300 mg doses
Procedure, shortened: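 Single fasted oral loose-filled capsules; 172 mg in 36 healthy subjects over 50 y (parallel, randomized 1:1:1), 300 mg in 15 subjects over 50 y. Plasma sampled over 48 h into K3 EDTA on ice, spun 2000g 10 min 4 °C, stored at or below −20 °C. LC-MS assay; non-compartmental analysis; Tmax as median (range).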

[2] = Phase I multiple ascending dose study of ALZ-801 capsule and tablet; conditions: plasma; for AUC24: mean ± SD
[3] = Urine drug recovery, renal clearance and estimate of oral bioavailability; conditions: for Mean Ae / CLr: Cohort D, 24-h urine; for CLr: mean ± SD
Procedure, shortened: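 Cohort D: 265 mg immediate-release tablet in the fed state (meal 30 min pre-dose), once on day 1, twice daily days 2–6, once on day 7. Urine was collected over 24 h on days 1 and 7 and assayed by LC-MS (LLOQ 30 ng/mL ALZ-801, 100 ng/mL tramiprosate). Renal clearance was calculated as Ae divided by plasma AUC24.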

median T max [1]: approximately 5 h
AUC24 ([2]; Day 1, fed, ALZ-801 tablet 265 mg (Cohort D)): 1810 ± 348 ng·h/mL
AUC24 ([2]; Day 7, fed, ALZ-801 tablet 265 mg twice daily (Cohort D)): 5470 ± 1030 ng·h/mL
median T max ([2]; days 7 and 14, all dosing regimens): 5 h
T max range ([2]; single oral dose of ALZ-801, day 1): 2 to 16 h
CLr ([3]; Day 1, ALZ-801 tablet 265 mg): 652 ± 161 mL/min
CLr ([3]; Day 7, ALZ-801 tablet 265 mg): 575 ± 218 mL/min
mean CLr (range) ([3]; across dosing cohorts and days, Study 2): 500 to 1570 mL/min
Compound: O=C(O)CCS(=O)(=O)O [NRM5074]
Mean Ae ([3]; Day 1, ALZ-801 tablet 265 mg): 70.8 mg
Mean Ae ([3]; Day 7, ALZ-801 tablet 265 mg): 188.7 mg

— article PMC5814546 (Clinical Pharmacokinetics, 2017)
